Source: PubChem
F508del corr: CFTR F508del correction in bronchial cells; CFBE cells, YFP halide quenching; stimulated with forskolin plus potentiator P3; % fluorescence drop versus neutral controls; activity (quench increase), % at 7.58 µM; actives 0.36% (n = 350,000); AID 720511;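 active = mean added fluorescence quench of at least 8% versus neutral control, with both replicates also reaching 8%; inconclusive = only one of the mean or replicate conditions met; inactive = mean below 8% and not both replicates reaching 8%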;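 also: cells transiently co-express mutant CFTR-F508del with the halide-sensitive YFP; corrector assay measuring rescue of mutant channel to the surface after 24 h compound exposure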
E-sel inducer: induces E-selectin expression in human endothelial cells; HUVEC E-selectin immunofluorescence imaging; normalized: neutral wells 0, TNF-alpha wells 100; actives 0.37% (n = 260,000); activation, % at 7.58 µM; AID 686992;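 active = mean E-selectin-positive cell signal at least 10% of the positive control, reached in at least 60% of replicates, without over 20% cell loss; inconclusive = no rule given, readout overlaps actives, possibly toxicity-flagged; inactive = the rest, including those meeting only one limit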
Target sequence (P16581 whole entry, looked up): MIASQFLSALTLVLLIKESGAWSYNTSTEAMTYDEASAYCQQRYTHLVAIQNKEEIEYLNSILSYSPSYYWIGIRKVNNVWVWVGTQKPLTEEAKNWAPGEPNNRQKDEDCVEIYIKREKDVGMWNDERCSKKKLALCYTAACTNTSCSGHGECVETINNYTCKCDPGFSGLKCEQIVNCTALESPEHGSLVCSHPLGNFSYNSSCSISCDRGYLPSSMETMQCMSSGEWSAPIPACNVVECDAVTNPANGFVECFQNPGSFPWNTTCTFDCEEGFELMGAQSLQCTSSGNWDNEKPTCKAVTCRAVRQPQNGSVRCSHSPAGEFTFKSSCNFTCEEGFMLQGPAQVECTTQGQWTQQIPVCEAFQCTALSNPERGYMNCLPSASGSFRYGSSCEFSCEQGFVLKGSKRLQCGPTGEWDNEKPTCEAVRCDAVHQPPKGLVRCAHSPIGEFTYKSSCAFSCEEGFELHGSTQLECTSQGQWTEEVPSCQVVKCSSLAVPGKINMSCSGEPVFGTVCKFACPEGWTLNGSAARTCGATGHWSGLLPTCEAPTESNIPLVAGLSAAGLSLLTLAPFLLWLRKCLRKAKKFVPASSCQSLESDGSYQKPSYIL
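material = human umbilical vein endothelial cells (HUVEC), E-selectin induction | quantity = 3,000 cells/well | medium = EGM-2 growth medium on 0.1% gelatin-coated wells | technique = immunofluorescence imaging | read-out basis = % PE-positive cells | control set = TNF-alpha positive control, DMSO neutral control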
DENV2 CPE: inhibitors of DENV2 cytopathic effect | DENV2-infected cells, cytopathic effect rescue, plate reader | CPE inhibition, % at 9.99 µM | actives 1.7% (n = 350,000); in the data active = CPE inhibition above about 20%, passing the limit was not always enough; inconclusive = no clear call, values can overlap the other calls; tested in BHK-21 cells
ERAP1 HTS inh: ERAP1 (human) enzyme inhibition; Q9NZ08; recombinant ERAP1, Leu-AMC fluorescence, 60 min; inhibition, % at 10.7 µM; AID 652197; actives 0.15% (n = 340,000);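 active = mean replicate inhibition of at least 30%, or all replicates individually reaching that 30% level; inactive = mean below 30% and not every replicate reaching it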
FGF22 binding: binders of recombinant human FGF22 by thermal shift; Q9HCT0; SYPRO orange fluorescence; percent of sucrose octasulfate shift, DMSO zero; activity (Tm shift, normalised), % at 9.99 µM; actives 1.5% (n = 340,000); AID 651658;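 active = mean Tm shift, scaled 0 neutral to 100 positive control, at about 1.3% or above, every replicate too, limit read from the data; inconclusive = no clear call, values can overlap the other calls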
Each line names hits and unclear results; the compound was inactive in the other large screens. Most compounds without a hit are left out; they make up all but 3.7% or so of the library.

CCN(CC)P(=O)(c1n(CC)cc[n+]1CC)N(CC)CC	ERAP1 HTS inh 108.6 (no result: E-sel inducer)
CCCC#Cc1ccc([C@H]2[C@H]3CN(C(=O)Cc4ccccn4)CCCCN3[C@H]2CO)cc1	DENV2 CPE 20.6
COc1ccc(-n2c(C)cc(C(=O)C[N+]34CCN(CC3)CC4)c2C)cc1	FGF22 binding 43.2
CC(C)(C)NS(=O)(=O)c1ccc(OCC(=O)N2CCN(Cc3ccccc3)CC2)cc1	FGF22 binding 44.1 (no result: E-sel inducer)
COC(=O)C1=C(c2ccc(F)cc2OCc2ccccc2)C[C@@H]2CC[C@H]1N2C(=O)NCc1ccccc1	DENV2 CPE 67.9
CCC(=O)N1[C@@H]2Cn3c(ccc(C4=CCCC4)c3=O)[C@H]1[C@@H](C(=O)OC)[C@@H]2CO	none
Clc1cc(Cl)c(-c2cc(Cl)c(Cl)cc2Cl)cc1Cl	DENV2 CPE 23.1 (no result: E-sel inducer)
CC1(C)OC(c2ccccc2)=C/C(=C/C=C2C(=O)NC(=S)NC2=O)O1	F508del corr 16.6, E-sel inducer 533.1
c1cnc(N2CCNCC2)nc1	none
O=C(Cc1ccccc1)N1CCCCN2[C@H](CO)[C@H](c3ccc(C#CC4(O)CCCC4)cc3)[C@H]2C1	none
O=c1[nH]c(=O)n(Cc2ccc(F)cc2)c(O)c1C=NCCCO	none (no result: F508del corr, DENV2 CPE, ERAP1 HTS inh, FGF22 binding)
O=[N+]([O-])c1ccc(N2CCOCC2)c2cccnc12	none
O=C(Cc1ccccn1)N1CCCCN2[C@H](C1)[C@@H](c1ccc(-c3ccccc3)cc1)[C@@H]2CO	DENV2 CPE 20.7
COc1cccc(C2(O)CCSCC2CN(C)C)c1 (stereo unspecified)	none (no result: E-sel inducer)
CCCNS(=O)(=O)c1ccc(OCC(=O)N2CCN(Cc3ccccc3)CC2)cc1	none (no result: F508del corr, DENV2 CPE, ERAP1 HTS inh, FGF22 binding)
C[C@H]1O[C@@H](OC2CC[C@]3(C=O)[C@H]4CC[C@]5(C)[C@@H](C6=CC(=O)OC6)CC[C@]5(O)[C@@H]4CC[C@]3(O)C2)CC2OC(C)(C)OC21 (stereo partly specified)	F508del corr 8.6 (no result: E-sel inducer)
N#Cc1cccc(-c2ccc([C@H]3[C@@H](CO)N4CCCCN(C(=O)Cc5ccccc5)C[C@H]34)cc2)c1	DENV2 CPE 26.5
O=C(Cc1cccnc1)N1CCCCN2[C@H](C1)[C@H](c1ccc(C#CC3CC3)cc1)[C@@H]2CO	none (no result: E-sel inducer)
C[C@@H](N)Cc1cnc[nH]1	F508del corr 11.0, DENV2 CPE inconclusive
CCOC(=O)c1cc2cc(OC)ccc2n1C1CCN(Cc2ccccc2)CC1	DENV2 CPE 35.0
C1CCC2CCCCC2C1 (stereo unspecified)	DENV2 CPE 33.4 (no result: E-sel inducer)
COc1cccc(NC(=O)CN2CC(c3ccccc3)CC2=O)c1 (stereo unspecified)	none
Oc1cc(Cl)c(Cl)cc1Cl	none
COc1ccc2nc(-c3ccc(CN4CCC(n5c(=O)[nH]c6cc(Cl)ccc65)CC4)cc3)c(-c3ccccc3)nc2c1	none
CCCNC(=O)[C@@H]1[C@@H](CO)[C@@H]2Cn3c(cccc3=O)[C@@H]2N1C	none (no result: F508del corr)
COc1cc2c(cc1OC)-c1c(OC)c(OC)cc3c1[C@H](C2)[N+](C)(C)CC3	ERAP1 HTS inh 79.4 (no result: E-sel inducer)
O=c1[nH]c(=O)n(Cc2ccc(F)cc2)c(O)c1/C=N/Nc1ccccc1	DENV2 CPE 34.3
COC(=O)C1=C(c2ccc(F)cc2OCc2ccccc2)C[C@@H]2CC[C@H]1N2C(=O)NCc1cccc(F)c1	DENV2 CPE inconclusive
CCC(CO)(C(=O)OC1C[N+]2(C)CCC1CC2)c1ccccc1 (stereo unspecified)	ERAP1 HTS inh 72.2 (no result: DENV2 CPE)
c1ccc(Cc2cnc(N3CCNCC3)nc2)cc1	E-sel inducer inconclusive, ERAP1 HTS inh 64.2
O=C(CN1CC(c2ccccc2)CC1=O)NCc1ccc(F)cc1 (stereo unspecified)	FGF22 binding 43.3
COc1ccc(C[C@H]2NC[C@H](O)[C@H]2OC(C)=O)cc1	none
C=CC1CN2CCC1C[C@@H]2CO (stereo partly specified)	DENV2 CPE 20.2 (no result: E-sel inducer)
CC[N+]12CCC(CC1)C(C(O)(c1ccccc1)c1ccccc1)C2 (stereo unspecified)	none (no result: E-sel inducer)
COC(=O)[C@@H]1[C@@H](CO)[C@@H]2Cn3c(ccc(-c4ccccc4F)c3=O)[C@H]1N2CC1CCCC1	none (no result: F508del corr)
N#Cc1cccc(-c2ccc([C@@H]3[C@H](CO)N4CCCCN(C(=O)Cc5ccccc5)C[C@@H]34)cc2)c1	none
COc1cccc2c1C(=O)c1c(O)c3c(c(O)c1C2=O)CC(O)(C(C)=NO)CC3OC1CC(N)C(O)C(C)O1 (stereo unspecified)	ERAP1 HTS inh 32.7
C/C=C/c1ccc2c(c1)OCO2	DENV2 CPE 20.1 (no result: E-sel inducer)
Cc1ccc(OC(=O)N(C)C[C@@H]2OCc3ccccc3-c3c(n(C)c4ccccc34)C(=O)N([C@H](C)CO)C[C@@H]2C)cc1	none
C=CCc1ccc2c(c1)OCO2	DENV2 CPE 93.0 (no result: E-sel inducer)
COc1ccc(C2C3C=CC(C3)C2C(=O)O)cc1 (stereo unspecified)	FGF22 binding 43.5
O=C(Cc1cccnc1)N1CCCCN2[C@H](C1)[C@H](c1ccc(C#CC3(O)CCCC3)cc1)[C@@H]2CO	DENV2 CPE 24.8
COC(=O)[C@H]1[C@H](CO)[C@H]2Cn3c(ccc(-c4cccc(OC)c4)c3=O)[C@@H]1N2CC1CC1	none (no result: F508del corr)
O=C1NC(=O)C(C2CCCCCC2)C(=O)N1	none
CN(C)c1ccc(-[n+]2c(-c3ccccc3)cc(-c3ccccc3)cc2-c2ccccc2)cc1	F508del corr 8.3 (no result: E-sel inducer, DENV2 CPE)
Nc1ccc2ccc3cccc[n+]3c2c1	F508del corr 15.0 (no result: E-sel inducer)
CCCC#Cc1ccc([C@@H]2[C@@H](CO)N3CCCCN(C(=O)Cc4ccccn4)C[C@H]23)cc1	none
CCN(CC)C(=O)COc1cc(C)cc2oc(=O)c3c(c12)CCCC3	none (no result: E-sel inducer)
COc1cccc(C2(O)CCN(CC(=O)Nc3nc(C)cs3)CC2)c1	FGF22 binding 43.0
CCCC#Cc1ccc([C@H]2[C@@H](CO)N3CCCCN(C(=O)Cc4ccccn4)C[C@H]23)cc1	none
CC1(C)CC(=O)CC(C)(C)N1O	FGF22 binding 44.9
O=C(O)[C@@H]1[C@@H](CO)[C@@H]2Cn3c(ccc(-c4ccc(F)cc4)c3=O)[C@H]1N2CC1CCCCC1	none (no result: F508del corr)
COCC#Cc1ccc([C@@H]2[C@H]3CN(C(=O)Cc4ccccn4)CCCCN3[C@H]2CO)cc1	none
O=[N+]([O-])c1ccc(N2CCOCC2)c2c1no[n+]2[O-]	F508del corr 12.4
CCCN1[C@@H]2Cn3c(ccc(-c4ccc(F)cc4)c3=O)[C@H]1[C@@H](C(=O)OC)[C@@H]2CO	none
O=C(O)[C@H]1[C@H](CO)[C@H]2Cn3c(ccc(-c4ccncc4)c3=O)[C@@H]1N2S(=O)(=O)c1ccccc1F	none (no result: F508del corr)
Cc1cc(OCC(=O)NC(Cc2ccc(Cl)cc2)C(=O)O)c2c3c(c(=O)oc2c1)CCCC3 (stereo unspecified)	ERAP1 HTS inh 31.4 (no result: E-sel inducer)
Cc1cc(OCc2ccc([N+](=O)[O-])cc2)c2c3c(c(=O)oc2c1)CCCC3	DENV2 CPE 151.3
